Assay results taken from article PMC8276234 (Journal of medicinal chemistry, 2019).

Legend:
H256A PDI [1] = biological target: T1, H256A PDI (Homo sapiens, UniProt P07237, H256A); assay: Thermal shift assay, H256A PDI; assay type: binding; settings: 100 μM
In short: (§1)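 Purified PDI (wild-type, C53S/C397S or H256A; 0.5 mg/mL in 50 mM Tris, pH 7.0) was mixed with compound in DMSO and ROX dye. Samples were heated from 25 to 99 °C at 1 °C/min. Boltzmann melting temperature was compared with the 5% DMSO control.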

U87MG = assay: MTT growth inhibition assay, U87MG; assay type: cell-based, human; settings: read-out: IC50, cytotoxicity U87MG, 72 hours, listed as 6 (BAP2)
In short: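 U87MG seeded at 5000 cells/well, incubated overnight at 37 °C and 5% CO2, then given test compound or vehicle for 72 h. MTT (3 mg/mL) was added for 4 h at 37 °C. Formazan was dissolved in DMSO with 15 min shaking at room temperature and read at 570 nm. Inhibition was calculated as [1-(At-Ab)/(Ac-Ab)]×100 against untreated and blank wells.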

H256A PDI [2] = biological target: T1, H256A PDI; assay: PDI reductase assay, H256A mutant PDI; assay type: biochemical; settings: 10 μM
In short: (§2)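 N-terminal His-tagged human PDI was expressed in E. coli BL21(DE3) pLysS with 1 mM IPTG for 4 h at 37 °C. It was purified on Ni-NTA and dialyzed into 100 mM sodium phosphate, 2 mM EDTA, pH 7.0. PDI (0.4 μM) was preincubated 1 h with compound in phosphate/EDTA buffer with 8 μM DTT. DTT (500 μM) and bovine insulin (130 μM) were then added at room temperature. Aggregation was read at 620 nm. Percent activity came from the 0–80 min change, corrected for DTT alone.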

b’ domain of PDI = b’ domain of PDI (Homo sapiens, UniProt P07237); assay: ANS spectral scan; assay type: binding; settings: 5 μM PDI, 100 μM compound
Sequence of b’ domain of PDI (P07237 18-508): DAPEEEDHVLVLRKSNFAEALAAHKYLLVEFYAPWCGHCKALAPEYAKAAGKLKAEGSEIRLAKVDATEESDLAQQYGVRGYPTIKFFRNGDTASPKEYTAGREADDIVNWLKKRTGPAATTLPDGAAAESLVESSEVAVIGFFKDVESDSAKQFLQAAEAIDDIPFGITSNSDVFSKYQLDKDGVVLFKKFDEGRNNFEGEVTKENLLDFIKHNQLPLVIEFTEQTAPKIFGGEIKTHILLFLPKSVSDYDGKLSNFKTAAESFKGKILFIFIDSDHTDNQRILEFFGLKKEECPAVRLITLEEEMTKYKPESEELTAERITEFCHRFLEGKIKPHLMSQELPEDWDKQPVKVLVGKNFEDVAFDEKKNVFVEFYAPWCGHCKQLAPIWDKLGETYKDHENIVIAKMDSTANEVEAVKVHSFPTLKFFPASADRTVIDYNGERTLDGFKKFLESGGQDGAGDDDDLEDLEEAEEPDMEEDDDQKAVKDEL
In short: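 Human PDI was preincubated with 100 μM compound or matching DMSO in TBS at 37 °C for 1 h. ANS was then added, followed by 20 min in the dark at 25 °C. Fluorescence spectrum: Ex 370 nm, Em 400–700 nm.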

A172 cells [3] = assay: Wound healing assay; assay type: cell-based, human; settings: 24 hours, BAP2 at 10 μM
In short: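 A172 cells were seeded at 50,000/well, grown overnight, then kept in serum-free DMEM for 24 h. A scratch was made and compounds added. Cells grew 24 h, until DMSO-control scratches closed, then were Giemsa-stained and imaged at 10X.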

A172 cells [4] = assay: Transwell migration assay; assay type: cell-based, human; settings: 4 hours, 30 μM
In short: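 Treated A172 cells (1 x 10^5) were seeded into inserts with 8.0 µm PET membranes in serum-free medium. The lower well held DMEM with 10% FBS, and FBS-free wells served as control. After 4 h, cells were Giemsa-stained and 5 fields per well were imaged at 10X.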

wild-type PDI = wild-type PDI (Homo sapiens, UniProt P07237); assay: Thermal shift assay, wild-type PDI; assay type: binding; settings: recombinant PDI, dose-dependent, up to 100 μM
Sequence of wild-type PDI (P07237 18-508): as above
In short: as §1

D54 cells = assay: Clonogenic survival assay with ionizing radiation; assay type: cell-based; settings: 1 μM, 0-6 Gy
In short: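 D54 monolayer cells (37 °C, 5% CO2, mycoplasma-tested, STR-authenticated) were irradiated at 0, 1, 2, 4 or 6 Gy and plated immediately at 200, 200, 400, 600 and 1000 cells/well. Test compounds (1 μM), reference inhibitor (0.05 μM) or DMSO were added. After 10–12 days, colonies were stained with 0.1% crystal violet.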

GRP78 = assay: Western blot, GRP78 expression; assay type: cell-based, human; settings: U87MG cells; 20 μM (PACMA31 1.0 μM), 24 hours
In short: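 Treated U87MG cells were lysed by sonication in Tris/NaCl/Triton X-100/SDS buffer (pH 7.4) and spun at 13,500×g, 4 °C, 10 min. Protein was quantified by BCA. 30 μg per lane ran on 10% gels and transferred to PVDF. Primary antibodies were applied overnight at 4 °C. Fluorescent secondaries were imaged.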

C53S/C397S PDI = C53S/C397S PDI (Homo sapiens, UniProt P07237, C397S/C53S); assay: Thermal shift assay, C53S/C397S PDI; assay type: binding; settings: 100 μM
Sequence of C53S/C397S PDI (P07237 18-508 C53S/C397S): as the sequence (P07237 18-508) above, with C36S, C380S counted along it
In short: as §1

PDI = PDI (Homo sapiens, UniProt P07237); assay: PDI reductase assay after competition with N-acetyl cysteine; assay type: biochemical; settings: compound 40 μM; 0, 1, 2 or 5 mM NAC; listed as BAP2
Sequence of PDI (P07237 18-508): as the sequence (P07237 18-508) above
In short: as §2

GBM cell = assay: Combination with As2O3, GBM cell proliferation; assay type: cell-based

T1 sequence (P07237 18-508 H256A): as the sequence (P07237 18-508) above, with H239A counted along it

- stabilization (thermal shift) in the H256A mutant (H256A PDI [1]): abolished
- activity against H256A mutant PDI (H256A PDI [2]): abolished upon mutation
- effect on ANS fluorescence (b’ domain of PDI): hindered the ability of ANS to fluoresce
- increase of melting temperature (wild-type PDI): more than 1 °C
- stabilization (thermal shift) in the C53S/C397S mutant (C53S/C397S PDI): but not the C53S/C397S mutant
- activity after competition with N-acetyl cysteine (NAC) (PDI): unaffected by up to 5 mM NAC
Structure (SMILES): N#Cc1cccc(/C=C/C(=O)c2ccc(O)cc2)c1 [Compound 6, (E)-3-(3-(4-Hydroxyphenyl)-3-oxoprop-1-en-1-yl)benzonitrile]
- IC50 (U87MG): 10.3 ± 2.3 µM
- wound healing / cell migration (A172 cells [3]): inhibited wound healing
- transwell migration (A172 cells [4]): inhibited migration
- synergy with ionizing radiation (IR) (D54 cells): synergized with IR
- expression of GRP78 (GRP78): increase in expression of GRP78
- inhibition of GBM cell proliferation in combination with As2O3 (GBM cell): synergistically
